Results pooled from the literature.
Compare with care: the assays were run in different laboratories.
Cell line: A549
Observed: cell growth or viability

CC(=O)O[C@H]1C(=O)[C@@]2(C)[C@H]([C@H](OC(=O)c3ccccc3)[C@]3(O)C[C@H](OC(=O)[C@H](O)[C@@H](NC(=O)c4ccccc4)c4ccccc4)C(C)=C1C3(C)C)[C@]1(OC(C)=O)CO[C@@H]1C[C@@H]2O
IC50 (MTT; 72 h): 0.64 µM

COc1ccc(NC(=S)N/N=C/c2cccc3cc4ccccc4nc23)cc1
IC50 (MTT; 48 h): 17.8 µM

Fc1ccccc1Nc1nc(-c2ccncc2)nc2c1CNCC2
IC50 (MTT): > 100 µM

O=C(NCc1ccccc1)Nc1nc2cc(-c3ccc4ncn(Cc5ccccc5)c(=O)c4c3)ccc2s1
IC50 (MTT; 72 h): 3.13 µM

COc1cc(C2C3=C(Nc4nc(SC)[nH]c(=O)c42)c2ccccc2C3=O)ccc1O (stereo not shown)
IC50 (MTT; 72 h): > 1000 µM

NS(=O)(=O)c1ccc(-n2nc(C(=O)NN3C(=O)c4ccccc4C3=O)cc2-c2ccccc2)cc1
IC50 (fluorescence; 48 h): 33.5 µM

CNC(=S)N/N=C/c1cccc2cc3ccccc3nc12
IC50 (MTT; 48 h): 26.9 µM

O=C(C=Cc1ccc(OCCOc2ccc(C=CC(=O)c3cccs3)cc2)cc1)c1cccs1
IC50 (MTT; 48 h): 273 µM

O=C(Nc1ccc(-c2ccc3ncn(Cc4ccccc4)c(=O)c3c2)cn1)C1CC1
IC50 (CCK-8; 72 h): > 10 µM

COc1ccc(CNc2ccc(C(=O)O)cc2)cc1OC
IC50 (resazurin; 72 h): > 100 µM

CCCn1cnc2ccc(-c3ccc(NC(=O)CC4CC4)nc3)cc2c1=O
IC50 (CCK-8; 72 h): 2.65 µM

CCC(=O)Nc1nc2cc(-c3ccc4ncn(Cc5ccccc5)c(=O)c4c3)ccc2s1
IC50 (MTT; 72 h): > 20 µM

COc1cccc2c1C(=O)c1c(O)c3c(c(O)c1C2=O)C[C@@](O)(C(=O)CO)C[C@@H]3O[C@H]1C[C@H](N)[C@H](O)[C@H](C)O1
IC50 (MTT; 48 h): 5.95 µM

N=C(N)c1ccc(OCCCCCOc2ccc(C(=N)N)cc2)cc1
IC50 (ATP luminescence; 72 h): 12.8 µM

CN1CCc2c(c3ccccc3n2Cc2ccc(C(=O)NO)cc2)C1
IC50 (CCK-8; 48 h): 27.8 µM

O=C(NO)Nc1nc2c(Cl)cc(Cl)cc2c(=O)n1-c1ccc(Cl)cc1
IC50 (MTT; 48 h): > 200 µM

CCCn1cnc2ccc(-c3ccc(NC(=O)CC4CCC4)nc3)cc2c1=O
IC50 (CCK-8; 72 h): > 10 µM

COc1cccc2c1C(=O)c1c(O)c3c(c(O)c1C2=O)C[C@@](O)(C(=O)CO)C[C@@H]3O[C@H]1C[C@H](N)[C@H](O)[C@H](C)O1
IC50 (MTT): 3.87 mg/L

COC(=O)c1cc(C(C)=NNc2nc(-c3cccc4cc[nH]c34)cs2)ccc1O
IC50 (MTT; 96 h): 92.3 µM

OC1CCN(c2ccc(/C=N/NC(=S)Nc3ccc(F)cc3)cc2)CC1
IC50 (MTT; 24 h): 2.81 µM

O=C(Nc1ccc(F)cc1)Nc1nc2cc(-c3ccc4ncn(Cc5ccccc5)c(=O)c4c3)ccc2s1
IC50 (MTT; 72 h): 2.83 µM

C(=N\Nc1cc(N/N=C/c2ccc3ccccc3n2)ncn1)/c1ccc2ccccc2n1
IC50 (MTT; 48 h): 16.7 µM

COc1cc(C=NNC(=O)c2cc(-c3ccccc3)n(-c3ccc(S(N)(=O)=O)cc3)n2)cc(OC)c1OC
IC50 (fluorescence; 48 h): 18.8 µM

COc1ccccc1CNc1ccc(C(=O)O)cc1
IC50 (resazurin; 72 h): > 100 µM

C(=N\Nc1cc(N/N=C/c2ccc3ccccc3n2)nc(-c2ccccc2)n1)/c1ccc2ccccc2n1
IC50 (MTT; 48 h): 7.32 µM

CCCCC(=O)Nc1ccc(-c2ccc3ncn(CCCC)c(=O)c3c2)cn1
IC50 (CCK-8; 72 h): 0.87 µM

CC(C)[C@@H]1NC(=O)[C@@H](Cc2c[nH]cn2)NC(=O)[C@H]([C@@H](C)O)NC(=O)[C@@H](CCCN)NC(=O)[C@H](Cc2ccccc2)NC(=O)[C@@H](Cc2ccccc2)NC1=O
IC50 (ATP luminescence): 55.8 µM

CCCCn1cnc2ccc(-c3ccc(NC(=O)C4CCCC4)nc3)cc2c1=O
IC50 (CCK-8; 72 h): 4.58 µM

O=C(Nc1ccc(Cl)cc1)Nc1nc2cc(-c3ccc4ncn(CCN5CCOCC5)c(=O)c4c3)ccc2s1
IC50 (MTT; 72 h): > 20 µM

O=C(Nc1ccc(-c2ccc3ncn(Cc4ccccc4)c(=O)c3c2)cn1)C1CCC1
IC50 (CCK-8; 72 h): > 10 µM

OC1CCN(c2ccc(/C=N/NC(=S)NCCc3ccccc3)cc2)CC1
IC50 (MTT; 24 h): 1.33 µM

Cc1cc(NS(=O)(=O)c2ccc(NC(=O)/C(C#N)=C/c3ccc(N4CCCC4)cc3)cc2)no1
IC50 (MTT; 48 h): 180 µM

COc1cccc(NC(=O)Cn2cc(COc3ncnc4[nH]cnc34)nn2)c1
IC50 (MTT): 30.2 µM

O=C(O)c1ccc(NCc2ccc(Br)cc2)cc1
IC50 (resazurin; 72 h): > 100 µM

O=C(Nc1ccc(-c2ccc3ncn(Cc4ccccc4)c(=O)c3c2)cn1)C1CCCC1
IC50 (CCK-8; 72 h): > 10 µM

Cc1cc(NS(=O)(=O)c2ccc(NC(=O)/C(C#N)=C/c3ccncc3)cc2)no1
IC50 (MTT; 48 h): 196 µM

O=C(N[C@@H](CSCc1ccc([N+](=O)[O-])cc1)C(=O)NO)c1ccccc1
IC50 (MTT; 48 h): 48.2 µM

COc1cccc(NC(=O)Nc2nc3cc(-c4ccc5ncn(CC(=O)N6CCOCC6)c(=O)c5c4)ccc3s2)c1
IC50 (MTT; 72 h): > 20 µM

CNC(=O)c1cc(Oc2ccc(NC(=O)Nc3ccc(Cl)c(C(F)(F)F)c3)cc2)ccn1
IC50 (MTT; 24 h): 2.92 µM

O=C(NO)Nc1nc2c(Cl)cc(Cl)cc2c(=O)n1-c1ccccc1
IC50 (MTT; 48 h): 45.1 µM

O=C(O)c1ccc(NCc2cccc([N+](=O)[O-])c2)cc1
IC50 (resazurin; 72 h): > 100 µM

O=C(C=Cc1cccs1)c1ccc(OCCOc2ccc(C(=O)C=Cc3cccs3)cc2)cc1
IC50 (MTT; 48 h): 42 µM

COc1cccc2c1C(=O)c1c(O)c3c(c(O)c1C2=O)C[C@@](O)(C(=O)CO)C[C@@H]3O[C@H]1C[C@H](N)[C@H](O)[C@H](C)O1
IC50 (MTT; 24 h): 0.69 mg/L

O=C(Nc1nc2cc(-c3ccc4ncn(Cc5ccccc5)c(=O)c4c3)ccc2s1)NC1CCCCC1
IC50 (MTT; 72 h): 12.2 µM

C/C(=N\N=C(/C)c1c(O)c2ccccc2oc1=O)c1c(O)c2ccccc2oc1=O
IC50 (MTT; 48 h): 39.5 µM

NNc1nc2c(Cl)cc(Cl)cc2c(=O)n1-c1ccc(Cl)cc1
IC50 (MTT; 48 h): 25.9 µM

COc1cccc2c1C(=O)c1c(O)c3c(c(O)c1C2=O)C[C@@](O)(C(=O)CO)C[C@@H]3O[C@H]1C[C@H](N)[C@H](O)[C@H](C)O1
IC50 (96 h): 0.236 µM

CCCCn1cnc2ccc(-c3ccc(NC(=O)NCc4ccccc4)nc3)cc2c1=O
IC50 (CCK-8; 72 h): 0.38 µM

O=C(O)c1ccc(NCc2cccc(C(F)(F)F)c2)cc1
IC50 (resazurin; 72 h): > 100 µM

COc1cccc(NC(=O)Nc2nc3cc(-c4ccc5ncn(CCN(C)C)c(=O)c5c4)ccc3s2)c1
IC50 (MTT; 72 h): 0.91 µM

OC1CCN(c2ccc(/C=N/NC(=S)NCc3ccccc3)cc2)CC1
IC50 (MTT; 24 h): 4.25 µM

CN(C)C(=O)Nc1nc2ccc(Br)cc2c(=O)n1-c1ccccc1
IC50 (MTT; 48 h): 31.1 µM
